Target: T1, B2 bradykinin receptor (Homo sapiens, UniProt P30411)
T1 sequence (P30411 whole entry): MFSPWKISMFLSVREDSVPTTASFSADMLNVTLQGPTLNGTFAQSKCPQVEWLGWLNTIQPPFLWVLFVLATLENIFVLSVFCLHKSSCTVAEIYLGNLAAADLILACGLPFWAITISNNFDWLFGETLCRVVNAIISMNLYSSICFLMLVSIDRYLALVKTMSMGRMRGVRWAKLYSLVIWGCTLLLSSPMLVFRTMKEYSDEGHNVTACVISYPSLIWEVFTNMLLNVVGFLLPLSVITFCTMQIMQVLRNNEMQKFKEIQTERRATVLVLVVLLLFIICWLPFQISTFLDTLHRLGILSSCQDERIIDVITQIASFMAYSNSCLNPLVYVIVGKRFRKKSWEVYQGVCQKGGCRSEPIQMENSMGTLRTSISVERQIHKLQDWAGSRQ
Assay: Inhibition of specific binding of [3H]BK at 1 nM to human bradykinin receptor B2 expressed in CHO cells by 50%.
Format: cell-based
Summary of the method: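 Intact CHO (dhfr−) cells stably expressing human B2, seeded 3.0 × 10⁴/well for 1 day. Incubated with [3H]BK and compound 2 h at 4 °C in HEPES/N-methyl-D-glucamine buffer pH 7.2 with enalaprilat, bacitracin and 0.1% BSA. Cells lysed in SDS/NaOH and counted; nonspecific binding with 1 μM BK. Three experiments.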

| IC50 | SMILES |
| --- | --- |
| 87 nM | CNC(=O)c1ccc(/C=C/C(=O)NCC(=O)N(C)c2ccc(Cl)c(COc3cccc4c(N5CCCC5)cc(C)nc34)c2Cl)cc1 |
| 41 nM | CNC(=O)c1ccc(/C=C/C(=O)NCC(=O)N(C)c2ccc(Cl)c(COc3cccc4c(NCCOC)cc(C)nc34)c2Cl)cc1 |
| 98 nM | CNC(=O)c1ccc(/C=C/C(=O)NCC(=O)N(C)c2ccc(Cl)c(COc3cccc4c(N5CCN(C)CC5)cc(C)nc34)c2Cl)cc1 |
| 1.1 nM | CNC(=O)c1ccc(/C=C/C(=O)NCC(=O)N(C)c2ccc(Cl)c(COc3cccc4c(N5CCCCC5)cc(C)nc34)c2Cl)cc1.Cl.Cl.Cl.Cl |
| 19 nM | CNC(=O)c1ccc(/C=C/C(=O)NCC(=O)N(C)c2ccc(Cl)c(COc3cccc4c(N(CCOC)CCOC)cc(C)nc34)c2Cl)cc1 |
| 37 nM | CNC(=O)c1ccc(/C=C/C(=O)NCC(=O)N(C)c2ccc(Cl)c(COc3cccc4c(N5CCCCCC5)cc(C)nc34)c2Cl)cc1 |
| 1.8 nM | Cc1cc(N2CCOCC2)c2cccc(OCc3c(Cl)ccc(N(C)C(=O)CNC(=O)/C=C/c4ccc(N5CCCC5=O)cc4)c3Cl)c2n1.Cl.Cl.Cl.Cl |
| 0.76 nM | Cc1cc(N2CCCCC2)c2cccc(OCc3c(Cl)ccc(N(C)C(=O)CNC(=O)/C=C/c4ccc(C(=O)N(C)C)cc4)c3Cl)c2n1.Cl.Cl.Cl.Cl |
| 4 nM | Cc1cc(N(C)C)c2cccc(OCc3c(Cl)ccc(N(C)C(=O)CNC(=O)/C=C/c4ccc(C(=O)N(C)C)nc4)c3Cl)c2n1.Cl.Cl.Cl.Cl |
| 1.2 nM | Cc1cc(N2CCCCC2)c2cccc(OCc3c(Cl)ccc(N(C)C(=O)CNC(=O)/C=C/c4ccc(N5CCCC5=O)cc4)c3Cl)c2n1.Cl.Cl.Cl.Cl |
| 4.8 nM | CC(=O)Nc1ccc(/C=C/C(=O)NCC(=O)N(C)c2ccc(Cl)c(COc3cccc4c(N(C)C)cc(C)nc34)c2Cl)cc1C.Cl.Cl.Cl.Cl |
| 0.88 nM | Cc1cc(N2CCOCC2)c2cccc(OCc3c(Cl)ccc(N(C)C(=O)CNC(=O)/C=C/c4ccc(C(=O)N(C)C)cc4)c3Cl)c2n1 |
| 2.7 nM | CNC(=O)c1ccc(/C=C/C(=O)NCC(=O)N(C)c2ccc(Cl)c(COc3cccc4c(N5CCOCC5)cc(C)nc34)c2Cl)cc1.Cl.Cl.Cl.Cl |
| 2 nM | CNC(=O)c1ccc(/C=C/C(=O)NCC(=O)N(C)c2ccc(Cl)c(COc3cccc4c(N(C)C)cc(C)nc34)c2Cl)cc1OC.Cl.Cl.Cl.Cl |

Tested on: CHO
Assay: Relative agonistic activity in IP formation compared to BK (10 nM) IPs in CHO cells expressing the cloned human B2 receptor at 1 uM concentration
Format: functional, Cricetulus griseus
Summary of the method: (§1)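 Human B2-CHO cells labeled 24 h with [3H]inositol (1 μCi/mL). Preincubated in PBS/0.2% BSA with 10 mM LiCl for 30 min at 37 °C, then compound for 30 min at 37 °C. Stopped with 5% TCA. IP1–IP3 separated on AG 1-X8 and counted. Basal counts subtracted; response expressed relative to 10 nM BK.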

| SMILES | Relative agonistic activity |
| --- | --- |
| CNC(=O)c1ccc(/C=C/C(=O)NCC(=O)N(C)c2ccc(Cl)c(COc3cccc4c(N5CCCCC5)cc(C)nc34)c2Cl)cc1.Cl.Cl.Cl.Cl | 4.4% |
| Cc1cc(N2CCOCC2)c2cccc(OCc3c(Cl)ccc(N(C)C(=O)CNC(=O)/C=C/c4ccc(N5CCCC5=O)cc4)c3Cl)c2n1.Cl.Cl.Cl.Cl | 6% |
| Cc1cc(N2CCCCC2)c2cccc(OCc3c(Cl)ccc(N(C)C(=O)CNC(=O)/C=C/c4ccc(C(=O)N(C)C)cc4)c3Cl)c2n1.Cl.Cl.Cl.Cl | 17.2% |
| Cc1cc(N2CCCCC2)c2cccc(OCc3c(Cl)ccc(N(C)C(=O)CNC(=O)/C=C/c4ccc(N5CCCC5=O)cc4)c3Cl)c2n1.Cl.Cl.Cl.Cl | 14.8% |
| CNC(=O)c1ccc(/C=C/C(=O)NCC(=O)N(C)c2ccc(Cl)c(COc3cccc4c(N5CCOCC5)cc(C)nc34)c2Cl)cc1.Cl.Cl.Cl.Cl | 0.9% |

Tested on: CHO
Assay: Relative agonistic activity in IP formation compared to BK (10 nM) IPs in CHO cells expressing the cloned human B2 receptor at 10 uM concentration
Format: functional, Cricetulus griseus
Summary of the method: as §1

| SMILES | Relative agonistic activity |
| --- | --- |
| CNC(=O)c1ccc(/C=C/C(=O)NCC(=O)N(C)c2ccc(Cl)c(COc3cccc4c(N5CCCCC5)cc(C)nc34)c2Cl)cc1.Cl.Cl.Cl.Cl | 4.2% |
| Cc1cc(N2CCOCC2)c2cccc(OCc3c(Cl)ccc(N(C)C(=O)CNC(=O)/C=C/c4ccc(N5CCCC5=O)cc4)c3Cl)c2n1.Cl.Cl.Cl.Cl | 9.2% |
| Cc1cc(N2CCCCC2)c2cccc(OCc3c(Cl)ccc(N(C)C(=O)CNC(=O)/C=C/c4ccc(C(=O)N(C)C)cc4)c3Cl)c2n1.Cl.Cl.Cl.Cl | 21.8% |
| Cc1cc(N2CCCCC2)c2cccc(OCc3c(Cl)ccc(N(C)C(=O)CNC(=O)/C=C/c4ccc(N5CCCC5=O)cc4)c3Cl)c2n1.Cl.Cl.Cl.Cl | 18.7% |
| CNC(=O)c1ccc(/C=C/C(=O)NCC(=O)N(C)c2ccc(Cl)c(COc3cccc4c(N5CCOCC5)cc(C)nc34)c2Cl)cc1.Cl.Cl.Cl.Cl | -1.9% |

Target: T2, B2 bradykinin receptor (Cavia porcellus, UniProt O70526)
T2 sequence (O70526 whole entry): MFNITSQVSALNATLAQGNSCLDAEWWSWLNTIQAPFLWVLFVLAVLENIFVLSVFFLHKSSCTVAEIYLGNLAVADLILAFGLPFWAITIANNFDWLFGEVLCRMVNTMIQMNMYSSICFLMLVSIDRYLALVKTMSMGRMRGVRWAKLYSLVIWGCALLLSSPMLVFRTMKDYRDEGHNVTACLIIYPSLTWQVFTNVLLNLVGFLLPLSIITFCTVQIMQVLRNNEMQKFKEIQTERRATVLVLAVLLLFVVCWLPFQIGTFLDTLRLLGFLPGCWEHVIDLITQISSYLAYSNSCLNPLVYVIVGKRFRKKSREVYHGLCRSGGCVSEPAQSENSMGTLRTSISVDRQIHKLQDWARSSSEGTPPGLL
Assay: Inhibition of specific binding of [3H]BK at 0.06 nM to bradykinin receptor B2 in guinea pig ileum membrane preparations by 50%.
Format: cell membranes
Summary of the method: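 Ileum membranes from male Hartley guinea pigs, 0.2 mg protein/mL, in TES pH 6.8 containing phenanthroline, bacitracin, DTT, captopril and 0.1% BSA. Incubated with [3H]BK and compound at room temperature for 60 min. GF/B filtration, scintillation counting; nonspecific binding with 1 μM BK. Three experiments.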

| IC50 | SMILES |
| --- | --- |
| 2300 nM | CNC(=O)c1ccc(/C=C/C(=O)NCC(=O)N(C)c2ccc(Cl)c(COc3cccc4c(N5CCCC5)cc(C)nc34)c2Cl)cc1 |
| 49 nM | CNC(=O)c1ccc(/C=C/C(=O)NCC(=O)N(C)c2ccc(Cl)c(COc3cccc4c(NCCOC)cc(C)nc34)c2Cl)cc1 |
| 1500 nM | CNC(=O)c1ccc(/C=C/C(=O)NCC(=O)N(C)c2ccc(Cl)c(COc3cccc4c(N5CCN(C)CC5)cc(C)nc34)c2Cl)cc1 |
| 68 nM | CNC(=O)c1ccc(/C=C/C(=O)NCC(=O)N(C)c2ccc(Cl)c(COc3cccc4c(N5CCCCC5)cc(C)nc34)c2Cl)cc1.Cl.Cl.Cl.Cl |
| 560 nM | CNC(=O)c1ccc(/C=C/C(=O)NCC(=O)N(C)c2ccc(Cl)c(COc3cccc4c(N(CCOC)CCOC)cc(C)nc34)c2Cl)cc1 |
| 840 nM | CNC(=O)c1ccc(/C=C/C(=O)NCC(=O)N(C)c2ccc(Cl)c(COc3cccc4c(N5CCCCCC5)cc(C)nc34)c2Cl)cc1 |
| 13 nM | Cc1cc(N2CCOCC2)c2cccc(OCc3c(Cl)ccc(N(C)C(=O)CNC(=O)/C=C/c4ccc(N5CCCC5=O)cc4)c3Cl)c2n1.Cl.Cl.Cl.Cl |
| 30 nM | Cc1cc(N2CCCCC2)c2cccc(OCc3c(Cl)ccc(N(C)C(=O)CNC(=O)/C=C/c4ccc(C(=O)N(C)C)cc4)c3Cl)c2n1.Cl.Cl.Cl.Cl |
| 8.1 nM | Cc1cc(N(C)C)c2cccc(OCc3c(Cl)ccc(N(C)C(=O)CNC(=O)/C=C/c4ccc(C(=O)N(C)C)nc4)c3Cl)c2n1.Cl.Cl.Cl.Cl |
| 28 nM | Cc1cc(N2CCCCC2)c2cccc(OCc3c(Cl)ccc(N(C)C(=O)CNC(=O)/C=C/c4ccc(N5CCCC5=O)cc4)c3Cl)c2n1.Cl.Cl.Cl.Cl |
| 21 nM | CC(=O)Nc1ccc(/C=C/C(=O)NCC(=O)N(C)c2ccc(Cl)c(COc3cccc4c(N(C)C)cc(C)nc34)c2Cl)cc1C.Cl.Cl.Cl.Cl |
| 43 nM | Cc1cc(N2CCOCC2)c2cccc(OCc3c(Cl)ccc(N(C)C(=O)CNC(=O)/C=C/c4ccc(C(=O)N(C)C)cc4)c3Cl)c2n1 |
| 12 nM | CNC(=O)c1ccc(/C=C/C(=O)NCC(=O)N(C)c2ccc(Cl)c(COc3cccc4c(N5CCOCC5)cc(C)nc34)c2Cl)cc1.Cl.Cl.Cl.Cl |
| 5.6 nM | CNC(=O)c1ccc(/C=C/C(=O)NCC(=O)N(C)c2ccc(Cl)c(COc3cccc4c(N(C)C)cc(C)nc34)c2Cl)cc1OC.Cl.Cl.Cl.Cl |

Tested on: Cavia porcellus
Assay: In vivo functional antagonistic activity in inhibiting BK (5 ug/kg, i.v.) induced bronchoconstriction in guinea pigs by 100 ug/kg iv administration
Summary of the method: (§2)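 Male Hartley guinea pigs (470–750 g), fasted overnight, pentobarbital 30 mg/kg i.p., ventilated 10 mL/kg at 60 breaths/min, alcuronium 0.5 mg/kg i.v., propranolol 10 mg/kg s.c. BK in saline/0.1% BSA i.v.; compound in 5% citric acid i.v. 25 min after first BK, BK repeated 5 min later. Peak insufflation pressure rise (Konzett–Rössler); % inhibition versus vehicle, n = 3–4.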

| SMILES | Inhibition |
| --- | --- |
| CC(=O)Nc1ccc(/C=C/C(=O)NCC(=O)N(C)c2ccc(Cl)c(COc3cccc4c(N(C)C)cc(C)nc34)c2Cl)cc1C.Cl.Cl.Cl.Cl | 94.7% |

Tested on: Cavia porcellus
Assay: In vivo functional antagonistic activity in inhibiting BK (5 ug/kg, i.v.) induced bronchoconstriction in guinea pigs by 10 ug/kg iv administration
Summary of the method: as §2

| SMILES | Inhibition |
| --- | --- |
| Cc1cc(N(C)C)c2cccc(OCc3c(Cl)ccc(N(C)C(=O)CNC(=O)/C=C/c4ccc(C(=O)N(C)C)nc4)c3Cl)c2n1.Cl.Cl.Cl.Cl | 89.7% |
| CNC(=O)c1ccc(/C=C/C(=O)NCC(=O)N(C)c2ccc(Cl)c(COc3cccc4c(N(C)C)cc(C)nc34)c2Cl)cc1OC.Cl.Cl.Cl.Cl | 88.7% |
